Data published in ChEMBL document CHEMBL3286319, “Hyafurones, hyapyrrolines, and hyapyrones: polyketides from Hyalangium minutum” (J Nat Prod, 2014).
pIC50: −log10 of the molar value. ≈ marks a conversion by molar mass, not a printed value. Calls of active or inactive are those of the source. No cut-off for these calls is given here.

Legend:
[1] = tested on: Chromobacterium violaceum; assay: Antibacterial activity against Chromobacterium violaceum by serial dilution method; assay type: functional
Nocardia = assay: Antibacterial activity against Nocardia flava by serial dilution method; assay type: functional
Rhodotorula glutinis = assay: Antifungal activity against Rhodotorula glutinis by serial dilution method; assay type: functional
How it was run: (§1)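 MIC by 1:1 serial dilution in 96-well microtiter plates. Yeasts and fungi were grown in MYC medium (1.0% glucose, 1.0% phytone peptone, 50 mM HEPES, pH 7.0).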

Staphylococcus aureus = assay: Antibacterial activity against Staphylococcus aureus by serial dilution method; assay type: functional
[2] = tested on: Schizosaccharomyces pombe; assay: Antifungal activity against Schizosaccharomyces pombe by serial dilution method; assay type: functional; how it was run: as §1
Candida albicans = assay: Antifungal activity against Candida albicans by serial dilution method; assay type: functional; how it was run: as §1
Wickerhamomyces anomalus = assay: Antifungal activity against Pichia anomala by serial dilution method; assay type: functional; conditions: Hansenula anomala; how it was run: as §1
Pseudomonas aeruginosa = assay: Antibacterial activity against Pseudomonas aeruginosa by serial dilution method; assay type: functional
Mycolicibacterium phlei = assay: Antibacterial activity against Mycobacterium phlei by serial dilution method; assay type: functional
Micrococcus luteus = assay: Antibacterial activity against Micrococcus luteus by serial dilution method; assay type: functional
Escherichia coli = assay: Antibacterial activity against Escherichia coli TolC by serial dilution method; assay type: functional
Mucor hiemalis = assay: Antifungal activity against Mucor hiemalis by serial dilution method; assay type: functional; how it was run: as §1
L929 = assay: Cytotoxicity against mouse L929 cells by MTT assay; assay type: cell-based
Plasmodium falciparum = assay: Antiparasitic activity against Plasmodium falciparum K1; assay type: functional, organism-based
Leishmania donovani = assay: Antiparasitic activity against Leishmania donovani axenic amastigotes; assay type: functional, organism-based
[3] = tested on: Trypanosoma brucei rhodesiense; assay: Antiparasitic activity against Trypanosoma brucei rhodesiense; assay type: functional, organism-based
Trypanosoma cruzi = assay: Antiparasitic activity against Trypanosoma cruzi; assay type: functional, organism-based
HUVEC = assay: Cytotoxicity against HUVEC by MTT assay; assay type: cell-based; conditions: Homo sapiens

With `CC1=C(O)C(C)O/C(=C/CC(O)\C=C/C=C/C(C)=C/C=C/C(C)C(O)C(C)CCc2ccccc2)C1=O` (stereo not given) the MIC [1] was > 67 µg/mL, the MIC (Nocardia) was > 67 µg/mL and the MIC (Rhodotorula glutinis) was > 67 µg/mL. The MIC (Staphylococcus aureus) was > 67 µg/mL, the MIC [2] was > 67 µg/mL and the MIC (Candida albicans) was > 67 µg/mL. For the same compound, the MIC (Wickerhamomyces anomalus) was > 67 µg/mL, the MIC (Pseudomonas aeruginosa) was > 67 µg/mL and the MIC (Mycolicibacterium phlei) was > 67 µg/mL. For the same compound, the MIC (Micrococcus luteus) was > 67 µg/mL, the MIC (Escherichia coli) was > 67 µg/mL and the MIC (Mucor hiemalis; read-out: MIC) was ≤ 67 µg/mL.
With `CC1=C(/C=C/CC(O)\C=C/C=C/C(C)=C/C=C/C(C)C(O)C(C)CCc2ccccc2)OC(C)(O)C1=O` (stereo not given) the MIC [1] was > 67 µg/mL, the MIC (Nocardia; read-out: MIC) was 8.3 µg/mL (≈ 16.4 µM) and the MIC (Rhodotorula glutinis) was > 67 µg/mL. The MIC (Staphylococcus aureus) was > 67 µg/mL, the MIC [2] was > 67 µg/mL and the MIC (Candida albicans) was > 67 µg/mL. For the same compound, the MIC (Wickerhamomyces anomalus) was > 67 µg/mL, the MIC (Pseudomonas aeruginosa) was > 67 µg/mL and the MIC (Mycolicibacterium phlei) was > 67 µg/mL. The MIC (Micrococcus luteus) was > 67 µg/mL, the MIC (Escherichia coli) was > 67 µg/mL and the MIC (Mucor hiemalis) was > 67 µg/mL.
`CC1=C(CC(O)CC(O)\C=C/C=C/C(C)=C/C=C/C(C)C(O)C(C)CCc2ccccc2)N(CCO)C(C)(O)C1=O` (stereo not given) was tested, and the MIC [1] was > 67 µg/mL, the MIC (Nocardia) was > 67 µg/mL and the MIC (Rhodotorula glutinis) was > 67 µg/mL. For the same compound, the MIC (Staphylococcus aureus) was > 67 µg/mL, the MIC [2] was > 67 µg/mL and the MIC (Candida albicans) was > 67 µg/mL. The MIC (Wickerhamomyces anomalus) was > 67 µg/mL, the MIC (Pseudomonas aeruginosa) was > 67 µg/mL and the MIC (Mycolicibacterium phlei) was > 67 µg/mL. The MIC (Micrococcus luteus) was > 67 µg/mL, the MIC (Escherichia coli) was > 67 µg/mL and the MIC (Mucor hiemalis) was > 67 µg/mL.
In the case of `CC(/C=C/CCCC/C=C/c1oc(=O)c(C)c(O)c1C)=C\C=C\C(C)C(O)C(C)CCc1ccccc1` (stereo not given), the MIC [1] was > 67 µg/mL, the MIC (Nocardia; read-out: MIC) was 16.6 µg/mL (≈ 32.9 µM) and the MIC (Rhodotorula glutinis) was > 67 µg/mL. The MIC (Staphylococcus aureus) was > 67 µg/mL, the MIC [2] was > 67 µg/mL and the MIC (Candida albicans) was > 67 µg/mL. The MIC (Wickerhamomyces anomalus) was > 67 µg/mL, the MIC (Pseudomonas aeruginosa) was > 67 µg/mL and the MIC (Mycolicibacterium phlei) was > 67 µg/mL. The MIC (Micrococcus luteus) was > 67 µg/mL, the MIC (Escherichia coli) was > 67 µg/mL and the MIC (Mucor hiemalis; read-out: MIC) was 33.3 µg/mL (≈ 66 µM). For the same compound, the pIC50 (L929) was 4.66.
`CC1=C(CC(O)CC(O)\C=C/C=C/C(C)=C/C=C/C(C)C(O)C(C)CCc2ccccc2)OC(C)(O)C1=O` (stereo not given) was tested, and the Activity (Plasmodium falciparum) was “inactive”, the MIC [1] was > 67 µg/mL and the MIC (Nocardia) was > 67 µg/mL. The MIC (Rhodotorula glutinis) was > 67 µg/mL, the MIC (Staphylococcus aureus) was > 67 µg/mL and the MIC [2] was > 67 µg/mL. For the same compound, the MIC (Candida albicans) was > 67 µg/mL, the MIC (Wickerhamomyces anomalus) was > 67 µg/mL and the MIC (Pseudomonas aeruginosa) was > 67 µg/mL. The Activity (Leishmania donovani) was “inactive”, the Activity [3] was “inactive” and the Activity (Trypanosoma cruzi) was “inactive”. For the same compound, the MIC (Mycolicibacterium phlei) was > 67 µg/mL, the MIC (Micrococcus luteus) was > 67 µg/mL and the MIC (Escherichia coli) was > 67 µg/mL. For the same compound, the MIC (Mucor hiemalis) was > 67 µg/mL and the pIC50 (HUVEC) was 5.57.
For `CC1=C(CC(O)CC(O)/C=C/C=C/C(C)=C/C=C/C(C)C(O)C(C)CCc2ccccc2)OC(C)(O)C1=O` (stereo not given), the MIC [1] was > 67 µg/mL, the MIC (Nocardia) was > 67 µg/mL and the MIC (Rhodotorula glutinis) was > 67 µg/mL. The MIC (Staphylococcus aureus) was > 67 µg/mL, the MIC [2] was > 67 µg/mL and the MIC (Candida albicans) was > 67 µg/mL. The MIC (Wickerhamomyces anomalus) was > 67 µg/mL, the MIC (Pseudomonas aeruginosa) was > 67 µg/mL and the MIC (Mycolicibacterium phlei) was > 67 µg/mL. For the same compound, the MIC (Micrococcus luteus) was > 67 µg/mL, the MIC (Escherichia coli) was > 67 µg/mL and the MIC (Mucor hiemalis) was > 67 µg/mL.
For `CC1=C(CC(O)CC(O)\C=C/C=C/C(C)=C/C=C/C(C)C(O)C(C)CCc2ccccc2)[N+](C)(CCO)C(C)(O)C1=O` (stereo not given), the MIC [1] was > 67 µg/mL, the MIC (Nocardia; read-out: MIC) was > 67 µg/mL and the MIC (Rhodotorula glutinis) was > 67 µg/mL. For the same compound, the MIC (Staphylococcus aureus) was > 67 µg/mL, the MIC [2] was > 67 µg/mL and the MIC (Candida albicans) was > 67 µg/mL. For the same compound, the MIC (Wickerhamomyces anomalus) was > 67 µg/mL, the MIC (Pseudomonas aeruginosa) was > 67 µg/mL and the MIC (Mycolicibacterium phlei) was > 67 µg/mL. For the same compound, the MIC (Micrococcus luteus) was > 67 µg/mL, the MIC (Escherichia coli) was > 67 µg/mL and the MIC (Mucor hiemalis; read-out: MIC) was > 67 µg/mL.
